# In ChEMBL document CHEMBL1129453, “3-amino-3,4-dihydro-2H-1-benzopyran derivatives as 5-HT1A receptor ligands and potential anxiolytic agents. 2. Synthesis and quantitative structure-activity relationship studies of spiro[pyrrolidine- and piperidine-2,3'(2'H)-benzopyrans]” (J Med Chem, 1996):
# Species: Rattus norvegicus
# Test: Effects of enantiomeric compound on adenylate cyclase activity in rat hippocampus
# Type: functional
# Procedure, shortened: (§1)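 Rat hippocampal membranes incubated 20 min at 30 °C with forskolin 10 μM, [α-32P]ATP 0.1 μM and test compound. Activity measured as conversion to [32P]cAMP (nM/mg protein/20 min), given as % of control. Mean ± standard error of three determinations in two experiments; Student's t-test versus 100%, p < 0.05.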
row,Structure (SMILES),Effect
1,"COc1cccc2c1CC1(CCCN1CCCCN1C(=O)CC3(CCCC3)CC1=O)CO2 (single isomer, unassigned; (+))",98%
2,"COc1cccc2c1CC1(CCCN1CCCCN1C(=O)CC3(CCCC3)CC1=O)CO2 (single isomer, unassigned; (-))",101%

# Molecular target: 5-hydroxytryptamine receptor 1B (Rattus norvegicus, UniProt P28564)
# Test: Binding affinity to 5-HT1B receptors using rat cortex+striatum + globus pallidus,[3H]-5-OH-tryptamine, and serotonin for NSB
# Procedure, shortened: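 Membranes from rat cortex plus striatum plus globus pallidus; [3H]-5-OH-tryptamine as radioligand at roughly its KD; serotonin defines nonspecific binding. Competition binding; IC50 taken as concentration inhibiting 50% of specific binding.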
# Sequence of 5-hydroxytryptamine receptor 1B (P28564 whole entry): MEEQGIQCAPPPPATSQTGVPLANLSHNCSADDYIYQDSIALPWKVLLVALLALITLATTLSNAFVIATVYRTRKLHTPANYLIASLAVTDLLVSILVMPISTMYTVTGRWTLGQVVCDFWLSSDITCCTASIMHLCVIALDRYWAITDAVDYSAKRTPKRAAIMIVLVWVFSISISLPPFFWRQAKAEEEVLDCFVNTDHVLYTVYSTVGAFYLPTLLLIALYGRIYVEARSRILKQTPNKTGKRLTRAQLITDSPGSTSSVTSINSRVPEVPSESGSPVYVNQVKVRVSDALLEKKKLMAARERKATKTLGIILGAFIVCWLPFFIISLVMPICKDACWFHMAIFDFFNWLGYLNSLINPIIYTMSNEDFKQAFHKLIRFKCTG
row,Structure (SMILES),IC50
1,COc1cccc2c1CC1(CCC(=O)N1)CO2 (centres undefined),> 10 µM
2,"COc1cccc2c1CC1(CCCN1CCCCN1C(=O)CC3(CCCC3)CC1=O)CO2 (single isomer, unassigned; (+))",1.3 µM
3,"COc1cccc2c1CC1(CCCN1CCCCN1C(=O)CC3(CCCC3)CC1=O)CO2 (single isomer, unassigned; (-))",31.1 µM

# Molecular target: not listed separately
# Test: Displacement of [3H]raclopride from Dopamine receptor […] of calf striatum
# Set-up: species or system Bos taurus
# Procedure, shortened: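 Calf striatum; [3H]raclopride at about its KD; haloperidol for nonspecific binding. Competition assay reporting IC50 (50% inhibition of specific binding).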
row,Structure (SMILES),IC50
1,"COc1cccc2c1CC1(CCCN1CCCCN1C(=O)CC3(CCCC3)CC1=O)CO2 (single isomer, unassigned; (+))",22.4 µM
2,"COc1cccc2c1CC1(CCCN1CCCCN1C(=O)CC3(CCCC3)CC1=O)CO2 (single isomer, unassigned; (-))",23.3 µM

# Species: Rattus norvegicus
# Test: Effects of enantiomeric compound on adenylate cyclase activity in rat hippocampus at 10e-5 M
# Type: functional
# Procedure, shortened: as §1
row,Structure (SMILES),Effect
1,"COc1cccc2c1CC1(CCCN1CCCCN1C(=O)CC3(CCCC3)CC1=O)CO2 (single isomer, unassigned; (-))",81%

# Species: Rattus norvegicus
# Test: Effects of enantiomeric compound on adenylate cyclase activity in rat hippocampus at 10e-8 M
# Type: functional
# Procedure, shortened: as §1
row,Structure (SMILES),Effect
1,"COc1cccc2c1CC1(CCCN1CCCCN1C(=O)CC3(CCCC3)CC1=O)CO2 (single isomer, unassigned; (-))",98%

# Molecular target: D(2) dopamine receptor (Bos taurus, UniProt P20288)
# Test: Displacement of [3H]SDZ-205-501 from Dopamine receptor D2 in calf caudate nucleus.
# Procedure, shortened: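 Calf caudate nucleus; [3H]SDZ205-501 near its KD; butaclamol for nonspecific binding. Competition binding; IC50 for 50% inhibition of specific binding.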
# Sequence of D(2) dopamine receptor (P20288 whole entry): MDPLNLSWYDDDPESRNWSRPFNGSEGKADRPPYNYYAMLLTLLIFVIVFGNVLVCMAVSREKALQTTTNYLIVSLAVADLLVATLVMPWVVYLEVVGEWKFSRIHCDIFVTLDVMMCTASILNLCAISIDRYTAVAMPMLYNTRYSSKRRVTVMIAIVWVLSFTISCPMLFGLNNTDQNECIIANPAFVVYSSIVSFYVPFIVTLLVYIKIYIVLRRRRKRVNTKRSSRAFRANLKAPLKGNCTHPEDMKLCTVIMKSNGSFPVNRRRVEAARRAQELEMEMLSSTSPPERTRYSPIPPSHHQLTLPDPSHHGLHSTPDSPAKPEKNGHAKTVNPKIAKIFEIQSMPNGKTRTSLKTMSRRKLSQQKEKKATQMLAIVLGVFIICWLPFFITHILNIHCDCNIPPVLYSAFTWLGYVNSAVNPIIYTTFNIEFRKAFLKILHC
row,Structure (SMILES),IC50
1,"COc1cccc2c1CC1(CCCN1CCCCN1C(=O)CC3(CCCC3)CC1=O)CO2 (single isomer, unassigned; (+))",1.31 µM
2,"COc1cccc2c1CC1(CCCN1CCCCN1C(=O)CC3(CCCC3)CC1=O)CO2 (single isomer, unassigned; (-))",11.3 µM

# Species: Rattus norvegicus
# Test: Effects of enantiomeric compound on adenylate cyclase activity in rat hippocampus at 10e-6 M
# Type: functional
# Procedure, shortened: as §1
row,Structure (SMILES),Effect
1,"COc1cccc2c1CC1(CCCN1CCCCN1C(=O)CC3(CCCC3)CC1=O)CO2 (single isomer, unassigned; (-))",86%

# Species: Rattus norvegicus
# Test: Effect of compound on Forskolin-Activated Adenylate Cyclase in Rat Hippocampi at 10e-10 M conc
# Type: functional
# Procedure, shortened: as §1
row,Structure (SMILES),Effect
1,"COc1cccc2c1CC1(CCCN1CCCCN1C(=O)CC3(CCCC3)CC1=O)CO2 (single isomer, unassigned; (+))",97%

# Molecular target: not listed separately
# Test: Binding affinity to 5-hydroxytryptamine 2 receptor using calf frontal cortex, [3H]- ketanserin, and spiperone for NSB
# Set-up: species or system Bos taurus
# Procedure, shortened: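 Calf frontal cortex; [3H]ketanserin near its KD; nonspecific binding with spiperone. Competition binding; IC50 = concentration inhibiting 50% of specific binding.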
row,Structure (SMILES),IC50
1,COc1cccc2c1CC1(CCC(=O)N1)CO2 (centres undefined),> 100 µM
2,"COc1cccc2c1CC1(CCCN1CCCCN1C(=O)CC3(CCCC3)CC1=O)CO2 (single isomer, unassigned; (+))",0.886 µM
3,"COc1cccc2c1CC1(CCCN1CCCCN1C(=O)CC3(CCCC3)CC1=O)CO2 (single isomer, unassigned; (-))",13.9 µM

# Species: Rattus norvegicus
# Test: Effect of compound on Forskolin-Activated Adenylate Cyclase in Rat Hippocampi at 10e-7 M conc
# Type: functional
# Procedure, shortened: as §1
row,Structure (SMILES),Effect
1,"COc1cccc2c1CC1(CCCN1CCCCN1C(=O)CC3(CCCC3)CC1=O)CO2 (single isomer, unassigned; (+))",84%

# Species: Rattus norvegicus
# Test: Effect of compound on Forskolin-Activated Adenylate Cyclase in Rat Hippocampi at 0 M conc
# Type: functional
# Procedure, shortened: as §1
row,Structure (SMILES),Effect
1,"COc1cccc2c1CC1(CCCN1CCCCN1C(=O)CC3(CCCC3)CC1=O)CO2 (single isomer, unassigned; (+))",100%

# Species: Rattus norvegicus
# Test: Effect of compound on Forskolin-Activated Adenylate Cyclase in Rat Hippocampi at 10e-8 M conc (p<0.05)
# Type: functional
# Procedure, shortened: as §1
row,Structure (SMILES),Effect
1,"COc1cccc2c1CC1(CCCN1CCCCN1C(=O)CC3(CCCC3)CC1=O)CO2 (single isomer, unassigned; (+))",88%

# Species: Rattus norvegicus
# Test: Effect of compound on Forskolin-Activated Adenylate Cyclase in Rat Hippocampi at 10e-9 M conc
# Type: functional
# Procedure, shortened: as §1
row,Structure (SMILES),Effect
1,"COc1cccc2c1CC1(CCCN1CCCCN1C(=O)CC3(CCCC3)CC1=O)CO2 (single isomer, unassigned; (+))",91%

# Species: Rattus norvegicus
# Test: Effects of enantiomeric compound on adenylate cyclase activity in rat hippocampus at 10e-7 M
# Type: functional
# Procedure, shortened: as §1
row,Structure (SMILES),Effect
1,"COc1cccc2c1CC1(CCCN1CCCCN1C(=O)CC3(CCCC3)CC1=O)CO2 (single isomer, unassigned; (-))",92%

# Species: Rattus norvegicus
# Test: Effects of enantiomeric compound on adenylate cyclase activity in rat hippocampus at 1 uM
# Type: functional
# Procedure, shortened: as §1
row,Structure (SMILES),Effect
1,"COc1cccc2c1CC1(CCCN1CCCCN1C(=O)CC3(CCCC3)CC1=O)CO2 (single isomer, unassigned; (-))",101%

# Species: Rattus norvegicus
# Test: Effect of compound on Forskolin-Activated Adenylate Cyclase in Rat Hippocampi at 10e-6 M conc
# Type: functional
# Procedure, shortened: as §1
row,Structure (SMILES),Effect
1,"COc1cccc2c1CC1(CCCN1CCCCN1C(=O)CC3(CCCC3)CC1=O)CO2 (single isomer, unassigned; (+))",82%

# Molecular target: T1, 5-hydroxytryptamine receptor 1A (Rattus norvegicus, UniProt P19327)
# T1 sequence (P19327 whole entry): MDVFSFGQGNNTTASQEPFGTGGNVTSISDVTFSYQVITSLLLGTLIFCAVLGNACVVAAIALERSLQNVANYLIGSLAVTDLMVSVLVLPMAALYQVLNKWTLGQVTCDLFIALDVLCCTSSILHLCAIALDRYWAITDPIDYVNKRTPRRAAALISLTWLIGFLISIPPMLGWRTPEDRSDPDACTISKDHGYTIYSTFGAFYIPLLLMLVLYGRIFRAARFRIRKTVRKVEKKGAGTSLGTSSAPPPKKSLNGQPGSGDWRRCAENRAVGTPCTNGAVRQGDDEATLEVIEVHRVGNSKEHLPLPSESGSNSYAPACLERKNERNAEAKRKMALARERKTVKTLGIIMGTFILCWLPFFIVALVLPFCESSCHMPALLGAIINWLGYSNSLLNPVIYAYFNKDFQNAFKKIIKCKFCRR
# Test: Binding affinity to 5-hydroxytryptamine 1A receptor in rat hippocampus membranes,3H-8-OH-DPAT and buspirone for nonspecific binding (NSB)
# Type: cell membranes
row,Structure (SMILES),IC50
1,COc1cccc2c1CC1(CCC(=O)N1)CO2 (centres undefined),4.37 µM
2,"COc1cccc2c1CC1(CCCN1CCCCN1C(=O)CC3(CCCC3)CC1=O)CO2 (single isomer, unassigned; (+))",0.00672 µM

# Molecular target: T2, Serotonin 3 receptor (5HT3) (Mus musculus, UniProt Q9JHJ5+P23979)
# T2 sequence (Q9JHJ5 whole entry): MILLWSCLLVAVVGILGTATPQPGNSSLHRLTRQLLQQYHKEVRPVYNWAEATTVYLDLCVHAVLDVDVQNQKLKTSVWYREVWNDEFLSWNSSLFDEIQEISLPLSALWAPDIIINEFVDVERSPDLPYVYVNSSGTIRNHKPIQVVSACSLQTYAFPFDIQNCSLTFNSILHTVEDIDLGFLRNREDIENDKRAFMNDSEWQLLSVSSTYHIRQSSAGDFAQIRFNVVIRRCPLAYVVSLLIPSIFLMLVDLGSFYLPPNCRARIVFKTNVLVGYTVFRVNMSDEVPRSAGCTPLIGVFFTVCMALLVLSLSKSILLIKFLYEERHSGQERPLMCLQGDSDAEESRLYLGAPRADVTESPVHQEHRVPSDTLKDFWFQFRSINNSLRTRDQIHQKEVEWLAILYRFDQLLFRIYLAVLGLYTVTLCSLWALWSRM
# T2 sequence (P23979 whole entry): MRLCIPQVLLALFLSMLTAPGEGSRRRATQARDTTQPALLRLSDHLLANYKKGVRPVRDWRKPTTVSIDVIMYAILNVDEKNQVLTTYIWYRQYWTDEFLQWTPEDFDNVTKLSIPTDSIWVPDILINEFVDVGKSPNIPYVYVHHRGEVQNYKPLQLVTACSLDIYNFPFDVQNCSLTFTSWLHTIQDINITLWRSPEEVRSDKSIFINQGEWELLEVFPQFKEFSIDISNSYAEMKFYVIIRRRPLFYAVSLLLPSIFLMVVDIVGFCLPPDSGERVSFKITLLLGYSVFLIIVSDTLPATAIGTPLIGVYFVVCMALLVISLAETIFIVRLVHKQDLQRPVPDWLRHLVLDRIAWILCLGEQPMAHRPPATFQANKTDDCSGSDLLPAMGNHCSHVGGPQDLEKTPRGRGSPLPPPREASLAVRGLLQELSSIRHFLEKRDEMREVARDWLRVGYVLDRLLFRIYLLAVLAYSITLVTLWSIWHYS
# Test: Displacement of [3H]-BRC 36694 from 5-hydroxytryptamine 3 receptor in NG108-15 cells
# Type: cell-based
# Procedure, shortened: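 NG108-15 cells; [3H]-BRC 36694 at approximately its KD; ICS 205930 for nonspecific binding. Competition binding expressed as IC50 against specific binding.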
row,Structure (SMILES),IC50
1,COc1cccc2c1CC1(CCC(=O)N1)CO2 (centres undefined),> 100 µM
2,"COc1cccc2c1CC1(CCCN1CCCCN1C(=O)CC3(CCCC3)CC1=O)CO2 (single isomer, unassigned; (+))",12.1 µM
3,"COc1cccc2c1CC1(CCCN1CCCCN1C(=O)CC3(CCCC3)CC1=O)CO2 (single isomer, unassigned; (-))",10.6 µM

# Species: Rattus norvegicus
# Test: Effects of enantiomeric compound on adenylate cyclase activity in rat hippocampus at 1 micro M conc
# Type: functional
# Procedure, shortened: as §1
row,Structure (SMILES),Effect
1,"COc1cccc2c1CC1(CCCN1CCCCN1C(=O)CC3(CCCC3)CC1=O)CO2 (single isomer, unassigned; (+))",79%
